Experimental data taken from ChEMBL document CHEMBL3612034, “Synthesis of bicoumarin thiophosphate derivatives as steroid sulfatase inhibitors” (Eur J Med Chem, 2015).
Calls of active or inactive are those of the source. No cut-off for these calls is given here.

Key:
Steryl-sulfatase [1] = biological target: T1, Steryl-sulfatase (Homo sapiens, UniProt P08842); assay: Inhibition of human placenta STS using NPS as substrate after 15 mins by microplate reader analysis
T1 sequence (P08842 whole entry): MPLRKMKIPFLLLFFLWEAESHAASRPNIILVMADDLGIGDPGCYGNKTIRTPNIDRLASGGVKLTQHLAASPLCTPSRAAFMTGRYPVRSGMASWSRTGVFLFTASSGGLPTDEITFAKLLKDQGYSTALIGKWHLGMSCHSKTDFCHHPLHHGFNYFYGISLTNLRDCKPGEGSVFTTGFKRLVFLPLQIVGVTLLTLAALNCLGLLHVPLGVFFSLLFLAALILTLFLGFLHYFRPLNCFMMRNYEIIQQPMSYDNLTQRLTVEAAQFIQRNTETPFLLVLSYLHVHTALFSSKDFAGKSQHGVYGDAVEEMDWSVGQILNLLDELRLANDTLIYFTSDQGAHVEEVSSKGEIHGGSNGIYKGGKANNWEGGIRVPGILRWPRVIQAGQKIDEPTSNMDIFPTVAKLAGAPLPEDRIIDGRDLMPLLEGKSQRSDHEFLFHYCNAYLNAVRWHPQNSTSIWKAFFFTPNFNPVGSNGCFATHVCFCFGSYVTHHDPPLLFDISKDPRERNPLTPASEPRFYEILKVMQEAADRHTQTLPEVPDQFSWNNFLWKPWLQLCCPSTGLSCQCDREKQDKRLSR
Summary of the method: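 Enzyme: STS extracted from human placenta and purified by multi-step chromatography. Each reaction held 20 mM Tris-HCl pH 7.4, 3 mM p-nitrophenyl sulfate (NPS), 5 U enzyme and graded inhibitor concentrations, and ran 15 min at 37 °C. Stopped with 1 M NaOH; released p-nitrophenol read at 405 nm. IC50 fitted from triplicate measurements.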

[2] = biological target: T2, Steryl-sulfatase (Homo sapiens) (UniProt P08842); assay: Irreversible inhibition of human placenta STS at 100 uM preincubated for 30 mins in standard condition followed by exchange of reaction environment
T2 sequence (whole entry): T1 sequence (P08842 whole entry)
Summary of the method: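 Purified human placental STS was run under standard assay conditions (Tris-HCl pH 7.4, NPS substrate, 37 °C) with inhibitor present. Restored enzyme activity was then measured the same way, by p-nitrophenol absorbance at 405 nm after an NaOH stop. Basal and restored activities were compared to tell reversible from irreversible inhibition.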

Steryl-sulfatase [3] = biological target: T1, Steryl-sulfatase; assay: Inhibition of human placenta STS
Summary of the method: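 Human placental STS purified to homogeneity by multi-step chromatography. Each reaction used 5 U enzyme, 20 mM Tris-HCl pH 7.4, 3 mM p-nitrophenyl sulfate (NPS) and a range of inhibitor concentrations, for 15 min at 37 °C. NaOH stopped the reaction, and released p-nitrophenol was read at 405 nm. IC50 came from the dose-response curve, run in triplicate.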

Steryl-sulfatase [4] = biological target: T1, Steryl-sulfatase; assay: Inhibition of recombinant human STS transfected in CHO cells using MUS as substrate after 30 mins by fluorescence assay; assay type: cell-based
[5] = biological target: T2, Steryl-sulfatase (Homo sapiens); assay: Reversible inhibition of human placenta STS at 100 uM preincubated for 30 mins in standard condition followed by exchange of reaction environment
Summary of the method: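 Reversibility test: the standard placental STS/NPS assay (Tris-HCl pH 7.4, 37 °C) was run with compound at a single fixed concentration. Enzyme activity was then measured again after restoration by the same p-nitrophenol absorbance read-out at 405 nm. Basal and restored activities were compared.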

Compound: COP(=S)(Oc1ccc2c3c(c(=O)oc2c1)CCC3)Oc1ccc2c3c(c(=O)oc2c1)CCC3
- IC50 (Steryl-sulfatase [1]): 75 µM

Compound: O=c1oc2cc(OP(=S)(Cl)Oc3ccc4c5c(c(=O)oc4c3)CCCC5)ccc2c2c1CCCC2
- IC50 (Steryl-sulfatase [1]): 7.76 µM
- inhibition [2]: Active

Compound: O=c1oc2cc(OP(=S)(Cl)Oc3ccc4c5c(c(=O)oc4c3)CCC5)ccc2c2c1CCC2
- IC50 (Steryl-sulfatase [1]): 33.8 µM

Compound: O=c1oc2cc(OP(O)(=S)Oc3ccc4c5c(c(=O)oc4c3)CCC5)ccc2c2c1CCC2
- IC50 (Steryl-sulfatase [1]): 26.9 µM

Compound: NP(=S)(Oc1ccc2c3c(c(=O)oc2c1)CCCC3)Oc1ccc2c3c(c(=O)oc2c1)CCCC3
- IC50 (Steryl-sulfatase [1]): 110 µM

Compound: COP(=S)(Oc1ccc2c3c(c(=O)oc2c1)CCCCC3)Oc1ccc2c3c(c(=O)oc2c1)CCCCC3
- IC50 (Steryl-sulfatase [1]): 6.77 µM
- inhibition [2]: Active

Compound: COP(=S)(Oc1ccc2c3c(c(=O)oc2c1)CCCC3)Oc1ccc2c3c(c(=O)oc2c1)CCCC3
- IC50 (Steryl-sulfatase [1]): 14.8 µM

Compound: NP(=S)(Oc1ccc2c3c(c(=O)oc2c1)CCCCC3)Oc1ccc2c3c(c(=O)oc2c1)CCCCC3
- IC50 (Steryl-sulfatase [1]): 88.8 µM

Compound: O=c1oc2cc(OP(O)(=S)Oc3ccc4c5c(c(=O)oc4c3)CCCCC5)ccc2c2c1CCCCC2
- IC50 (Steryl-sulfatase [1]): 5.51 µM

Compound: NP(=S)(Oc1ccc2c3c(c(=O)oc2c1)CCC3)Oc1ccc2c3c(c(=O)oc2c1)CCC3
- IC50 (Steryl-sulfatase [1]): 74.3 µM

Compound: O=c1oc2cc(OP(=S)(Cl)Oc3ccc4c5c(c(=O)oc4c3)CCCCC5)ccc2c2c1CCCCC2
- IC50 (Steryl-sulfatase [1]): 7.04 µM

Compound: NS(=O)(=O)Oc1ccc2c(c1)OC(O)C1=C2CCCCC1 (configuration not stated)
- IC50 (Steryl-sulfatase [3]): 0.008 µM

Compound: CC(C)N(C(=O)C1=CC[C@H]2[C@@H]3CCc4cc(OS(N)(=O)=O)ccc4[C@H]3CC[C@]12C)C(C)C
- IC50 (Steryl-sulfatase [4]): 0.004 µM

Compound: O=c1oc2cc(OP(O)(=S)Oc3ccc4c5c(c(=O)oc4c3)CCCC5)ccc2c2c1CCCC2
- IC50 (Steryl-sulfatase [1]): 0.86 µM
- inhibition [5]: Active
